Assay results published in ChEMBL document CHEMBL3227967, “Quantitative structure-activity relationships in 1-aryl-2-(alkylamino)ethanol antimalarials” (J Med Chem, 1979).

System: not listed separately
Experiment: Lipophilicity, log P of the compound in 0.1 N HCl solution
Format: physicochemical
Conditions: 0.1 N HCl solution; read-out: logP
Outline: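 Partition coefficients of the hydrochloride salts were measured from 0.1 N HCl solution unless a footnote says otherwise. Some entries were not measured. They were calculated by adding the Δlog P of the corresponding phenanthrene analogues to the measured log P of a reference hydrochloride.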

Row | logP | Structure (SMILES)
1 | 4.89 | CCCCCCCN(CCCCCCC)CC(O)c1cc2ccncc2c2cc(Br)ccc12 (stereo not drawn)
2 | 6.67 | CCCCNCC(O)c1cc(/C=C/c2ccc(C(F)(F)F)cc2)nc(/C=C/c2ccc(C(F)(F)F)cc2)c1 (stereo not drawn)
3 | 5.25 | CCCCCCCN(CCCCCCC)CC(O)c1ccc(Cl)c2c(C)ccnc12 (stereo not drawn)
4 | 4.03 | CCCCCCCN(CCCCCCC)CC(O)c1cc2ccccc2c2cnccc12 (stereo not drawn)
5 | 3.71 | CCCCN(CCCC)CC(O)c1cnc2c(-c3ccccc3)cccc2c1Cl (stereo not drawn)
6 | 8.34 | CCCCCCCCN(CCCCCCCC)CC(O)c1cc(-c2ccc(Cl)c(Cl)c2)nc2ccc(OC)cc12 (stereo not drawn)
7 | 2.8 | CCCCCNCC(O)c1cc2ccccc2c2ccccc12 (stereo not drawn)
8 | 3.69 | CCCCCCN(CCCCCC)CC(O)c1ccc(Cl)c2ncccc12 (stereo not drawn)
9 | 3.58 | CCCCCN(CCCCC)CC(O)c1cc(-c2ccccc2)nc2ccccc12 (stereo not drawn)
10 | 3.97 | CCCCN(CCCC)CC(O)c1cc(-c2ccccc2C(F)(F)F)nc(C(F)(F)F)c1 (stereo not drawn)
11 | 2.19 | CCCCN(CCCC)CC(O)c1ccc(Cl)c2ccccc12 (stereo not drawn)
12 | 4.03 | CCCCCCCN(CCCCCCC)CC(O)c1cc2ccccc2c2cccnc12 (stereo not drawn)
13 | 1.92 | CCCCN(CCCC)CC(O)c1cnc2c(C(F)(F)F)cccc2c1 (stereo not drawn)
14 | 4.89 | CCCCCCCN(CCCCCCC)CC(O)c1cc2ccc(Br)cc2c2cccnc12 (stereo not drawn)
15 | 5.67 | CCCCN(CCCC)CC(O)c1cc(-c2ccc(Cl)cc2)c2cc(-c3ccccc3)ccc2n1 (stereo not drawn)
16 | 2.55 | CCCCN(CCCC)CC(O)c1c(OC)c2ccccc2c2ccccc12 (stereo not drawn)
17 | 7.11 | CCCCCCCN(CCCCCCC)CC(O)c1cc(-c2ccccc2)nc(-c2ccccc2)c1 (stereo not drawn)
18 | 5.51 | CCCCCCCN(CCCCCCC)CC(O)c1cc(-c2ccccc2)nc2ccccc12 (stereo not drawn)
19 | 2.46 | CCCCN(CCCC)CC(O)c1ccc2cc(Cl)cc(Cl)c2n1 (stereo not drawn)

The remaining lines, values behind:

Row | Structure (SMILES) | logP
20 | CC(C)(C)c1cc(C(O)CC2CCCCN2)c2ccccc2n1 (stereo not drawn) | 2.03
21 | CC(C)(C)c1cc(C(O)CC2CCCCN2)c2cc(Cl)ccc2n1 (stereo not drawn) | 2.74
22 | Cc1cc(C)c2ncc(C(O)CC3CCCCN3)cc2c1 (stereo not drawn) | 1.17
23 | CCCNCC(O)c1cc(-c2ccccc2)nc(-c2ccccc2)c1 (stereo not drawn) | 3.03
24 | CCCCN(CCCC)CC(O)c1cc(Cl)cc2c(C)ccnc12 (stereo not drawn) | 2.31
25 | OC(c1cc(-c2ccccc2)nc2ccccc12)C1CCCCN1 (stereo not drawn) | 1.58
26 | CC(C)c1cc(C(O)CC2CCCCN2)c2ccccc2n1 (stereo not drawn) | 1.58
27 | CN(C)CC(O)c1cc2ccccc2c2ccccc12 (stereo not drawn) | 1.08
28 | OC(CNC12CC3CC(CC(C3)C1)C2)c1cc(-c2ccc(F)cc2)nc2cc(F)ccc12 (stereo not drawn) | 3.84
29 | CCCCN(CCCC)CC(O)c1cnc2c(C)cc(C)cc2c1Cl (stereo not drawn) | 2.87
30 | N#CCCN(CCC#N)CC(O)c1cc2ccccc2c2ccccc12 (stereo not drawn) | 0.37
31 | CC(=O)N1CCCCC1CC(O)c1cc(C23CC4CC(CC(C4)C2)C3)nc2c(Cl)cc(Cl)cc12 (stereo not drawn) | 4.29
32 | CCCNCC(O)c1cc(-c2ccccc2)nc2ccccc12 (stereo not drawn) | 1.43
33 | OC(CN1CCCCCC1)c1cccc2ccc(-c3ccccc3)nc12 (stereo not drawn) | 2.91
34 | OC(c1cc(-c2ccccc2)nc(-c2ccccc2)c1)C1CCCCN1 (stereo not drawn) | 3.18

Same assay, conditions: buffer

Row | logP | Structure (SMILES)
35 | 9.77 | CCCCCCCCCN(CCCCCCCCC)CCC(O)c1cc2ccc(C(F)(F)F)cc2c2cc(C(F)(F)F)ccc12 (stereo not drawn)

System: Plasmodium berghei
Experiment: Antimalarial activity against Plasmodium berghei
Format: functional
Conditions: not given

Row | Structure (SMILES) | log(1/C)
36 | CC(C)(C)c1cc(C(O)CC2CCCCN2)c2ccccc2n1 (stereo not drawn) | 2.08
37 | CCCCCCCN(CCCCCCC)CC(O)c1cc2ccncc2c2cc(Br)ccc12 (stereo not drawn) | 2.12
38 | CC(C)(C)c1cc(C(O)CC2CCCCN2)c2cc(Cl)ccc2n1 (stereo not drawn) | 2.48
